Data set [1] can be described thus: folding enthalpy; higher = less favourable; fluorescence melt of hairpins on a sequencing array, two-state fit. The settings on record: sodium 0.088 M. The essentials: (§1)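 Cy3 fluorescence of library hairpins on a sequenced MiSeq flow cell, with annealed Cy3 and quencher oligos, was imaged in 50 mM Na-HEPES pH 8.0, 25 mM NaCl in 2.5 °C steps up to 60 °C. Signals were normalised to pre-quench Cy3 and to control variants. Melting temperature and folding enthalpy came from bootstrapped two-state fits, inverse-variance combined over four replicates. Fitted temperatures were raised by 9.35 °C to match UV melts.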

Data set [2] can be described thus: melting temperature; fluorescence melt of hairpins on a sequencing array, two-state fit, raised by 9.35 °C to match UV melts. The settings on record: sodium 0.088 M. The essentials: as §1

Consider 32 sequences from the array DNA melting data of Ke et al. (doi:10.1101/2024.01.08.574731).

For GATCATGTCCATGATC ((((((....)))))), the folding enthalpy in data set [1] was -42.5 kcal/mol. Besides, the Tm in data set [2] is 54.8 °C.
As for GATCATGTGCATGATC ((((((....)))))), the folding enthalpy in data set [1] was -32.3 kcal/mol. In addition, the Tm in data set [2] was 50.3 °C.
For the sequence GATCATGTGTATGATC ((((((....)))))), the folding enthalpy in data set [1] is -41.9 kcal/mol. Also, in data set [2], the Tm amounted to 48.4 °C.
In the same order, the values of GATCATGTTAATGATC ((((((....)))))) are -40.5 kcal/mol and 56.2 °C.
Take GATCATGTTTATGATC ((((((....)))))): in data set [1], the folding enthalpy was -39.1 kcal/mol. Moreover, in data set [2], the Tm is 50 °C.
Consider GATCATTACAATGATC ((((((....)))))), for which the folding enthalpy in data set [1] is -37.9 kcal/mol. Moreover, the Tm in data set [2] stood at 49.7 °C.
In the same order, the values of GATCATTAGATGATC ((((((...)))))) are -29.2 kcal/mol and 44.4 °C.
On the same counts, the results for GATCATTAGCATGATC ((((((....)))))) are -32.6 kcal/mol and 44.2 °C.
For the sequence GATCATTATGATGATC ((((((....)))))), the folding enthalpy in data set [1] is -43.7 kcal/mol. Moreover, in data set [2], the Tm amounted to 48.6 °C.
On the same counts, the results for GATCATTCATATGATC ((((((....)))))) are -38.8 kcal/mol and 48 °C.
On the same counts, the results for GATCATTCCAATGATC ((((((....)))))) are -33.9 kcal/mol and 50.4 °C.
On the same counts, the results for GATCATTCCATGATC ((((((...)))))) are -39.4 kcal/mol and 51 °C.
Take GATCATTGAATGATC ((((((...)))))): in data set [1], the folding enthalpy is -35.9 kcal/mol. The Tm in data set [2] amounted to 44.4 °C.
Regarding GATCATTGATATGATC ((((((....)))))), the folding enthalpy in data set [1] was -28 kcal/mol. In addition, the Tm in data set [2] is 45.5 °C.
For the sequence GATCATTGTGATGATC ((((((....)))))), in data set [1], the folding enthalpy is -43.4 kcal/mol. Moreover, in data set [2], the Tm worked out at 51 °C.
On the same counts, the results for GATCATTGTTATGATC ((((((....)))))) are -37 kcal/mol and 47.3 °C.
In the same order, the values of GATCATTTTATGATC ((((((...)))))) are -30.4 kcal/mol and 51.4 °C.
In the same order, the values of GATCCAAATGTGGATC ((((((....)))))) are -33.8 kcal/mol and 48.5 °C.
Consider GATCCAACATGGATC ((((((...)))))), for which, in data set [1], the folding enthalpy was -33.7 kcal/mol. Further, the Tm in data set [2] came out at 50.4 °C.
As for GATCCAACCGTGGATC ((((((....)))))), in data set [1], the folding enthalpy was -30.3 kcal/mol. Also, the Tm in data set [2] worked out at 49.8 °C.
GATCCAACCTGGATC ((((((...)))))): the folding enthalpy in data set [1] was -31 kcal/mol. The Tm in data set [2] worked out at 50.4 °C.
Take GATCCAACCTTGGATC ((((((....)))))): the folding enthalpy in data set [1] is -51.5 kcal/mol. For the same sequence, in data set [2], the Tm was 51.5 °C.
In the case of GATCCAACGATGGATC ((((((....)))))), the folding enthalpy in data set [1] was -34 kcal/mol. Besides, the Tm in data set [2] worked out at 48.1 °C.
On to GATCCAACTTGGATC ((((((...)))))), for which the folding enthalpy in data set [1] is -29 kcal/mol. Besides, in data set [2], the Tm is 51.2 °C.
On the same counts, the results for GATCCAAGCCTGGATC ((((((....)))))) are -40 kcal/mol and 50.6 °C.
On the same counts, the results for GATCCAAGCTGGATC ((((((...)))))) are -28.8 kcal/mol and 50.5 °C.
On the same counts, the results for GATCCAAGCTTGGATC ((((((....)))))) are -54.6 kcal/mol and 54.8 °C.
In the case of GATCCAAGGATGGATC ((((((....)))))), the folding enthalpy in data set [1] was -27.5 kcal/mol. Further, the Tm in data set [2] is 47.8 °C.
In the case of GATCCAATAGTGGATC ((((((....)))))), the folding enthalpy in data set [1] is -30.8 kcal/mol. In data set [2], the Tm came to 46.6 °C.
Take GATCCAATCGTGGATC ((((((....)))))): the folding enthalpy in data set [1] was -38.5 kcal/mol. For the same sequence, the Tm in data set [2] turned out to be 49 °C.
For the sequence GATCCAATTATGGATC ((((((....)))))), the folding enthalpy in data set [1] is -36.5 kcal/mol. The Tm in data set [2] turned out to be 50.4 °C.
In the same order, the values of GATCCAATTGTGGATC ((((((....)))))) are -32.7 kcal/mol and 49.6 °C.
